Results on 17 compounds are retold here after ChEMBL document CHEMBL1137351, “Discovery of conformationally constrained tetracyclic compounds as potent hepatitis C virus NS5B RNA polymerase inhibitors” (J Med Chem, 2006).

The target of series [1] is RNA-directed RNA polymerase (Hepacivirus hominis, UniProt O39930). The series is described as follows: Inhibition of HCV NS5B RNA polymerase.
In series [2] the test system is Caco-2. The series is described as follows: Cytotoxicity against Caco-2 cells. Type of series: functional. As to conditions: Homo sapiens; call rule not given here.
Series [3] is described as follows: (§1) Permeability across Caco-2 cells. Type of series: ADME, cell-based. As to conditions: human, read-out: permeability. Background: Passage across Caco-2 layers is used to estimate intestinal permeability.
In series [4] the test system is Huh-5-2. The series is described as follows: Inhibition of replication of HCV 1b BK RNA in Huh5-2 cells in presence of 10% fetal calf serum. It is filed as functional, cell-based, Hepacivirus hominis. As to conditions: Homo sapiens, genotype 1b BK. In short, it runs like this:
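Huh-5-2 cells carrying the HCV replicon, assayed in medium with 10% FCS. EC50 is the mean of three independent experiments, with standard deviations within 30% of the mean.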

In series [5] the test system is Huh-5-2. Kind of series: Inhibition of replication of HCV 1b BK RNA in Huh5-2 cells in presence of 10% fetal calf serum and 4% human serum albumin. To be noted: genotype 1b BK. Type of series: functional, cell-based, Hepacivirus hominis. In short, it runs like this:
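Huh-5-2 replicon cells in medium with 10% FCS plus 4% human serum albumin. EC50 is the average of two experiments.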

The test system of series [6] is Caco-2. The series is described as §1. It is filed as ADME, cell-based. As to conditions: human.

Sequence of RNA-directed RNA polymerase (O39930 whole entry): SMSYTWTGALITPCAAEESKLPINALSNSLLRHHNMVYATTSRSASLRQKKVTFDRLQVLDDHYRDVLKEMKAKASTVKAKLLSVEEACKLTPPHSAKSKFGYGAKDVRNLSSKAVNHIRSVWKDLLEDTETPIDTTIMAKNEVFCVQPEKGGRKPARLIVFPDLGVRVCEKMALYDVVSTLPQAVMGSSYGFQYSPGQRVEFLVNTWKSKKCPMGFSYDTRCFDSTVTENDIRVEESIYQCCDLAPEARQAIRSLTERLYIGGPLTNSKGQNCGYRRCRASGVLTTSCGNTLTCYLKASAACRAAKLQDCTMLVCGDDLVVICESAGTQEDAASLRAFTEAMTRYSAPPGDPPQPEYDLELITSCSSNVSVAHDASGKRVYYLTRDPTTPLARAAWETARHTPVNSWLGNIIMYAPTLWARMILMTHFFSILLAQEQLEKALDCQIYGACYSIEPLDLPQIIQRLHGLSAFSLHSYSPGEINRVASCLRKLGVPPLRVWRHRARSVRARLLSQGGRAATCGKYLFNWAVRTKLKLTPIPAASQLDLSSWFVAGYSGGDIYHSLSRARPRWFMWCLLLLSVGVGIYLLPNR

The IC50 is the concentration that gives 50% inhibition. Low values mean higher potency, high ones lower potency. The term CC50 denotes the concentration that lowers cell viability or growth by half. The low end stands for greater toxicity to the cells, the high end for lower toxicity to the cells. The EC50 is the concentration that produces a half-maximal response. The compound `Cl.O=C(O)c1ccc2c(C3CCCCC3)c3n(c2c1)CCNc1ccccc1-3` showed an IC50 in series [1] of 21 nM. Moreover, in the series with Caco-2 [2], the CC50 is over 20 µM. For the same compound, in series [3], the Papp worked out at 55.9 ×10⁻⁶ cm/s. Further, the EC50 in the series with Huh-5-2 [4] was 570 nM; in the series on Huh-5-2 [5], over 10 µM.
For `Cl.Cl.O=C(O)c1ccc2c(C3CCCCC3)c3n(c2c1)CCN(CCN1CCCCC1)c1ccccc1-3`, in that order: 9 nM, over 20 µM, 18.6 ×10⁻⁶ cm/s, 35 nM and 0.084 µM.
On the same counts, the results for `CN(C)CCN1CCn2c(c(C3CCCCC3)c3ccc(C(=O)O)cc32)-c2ccccc21.Cl.Cl` are 18 nM, over 20 µM, 19.2 ×10⁻⁶ cm/s, 53 nM and 0.2 µM.
In the case of `CN1CCn2c(c(C3CCCCC3)c3ccc(C(=O)O)cc32)-c2ccccc21`, the IC50 in series [1] was found to be 19 nM. The CC50 in the series on Caco-2 [2] was over 20 µM. Further, the result in the series on Caco-2 [6] was Active. Also, the EC50 stood at 590 nM in the series on Huh-5-2 [4] and 6.5 µM with Huh-5-2 [5].
Take `O=C(O)c1ccc2c(C3CCCCC3)c3n(c2c1)CCSc1ccccc1-3`: in series [1], the IC50 came out at 38 nM. In the series with Huh-5-2 [4], the EC50 is 1400 nM.
In series [1], `CC(C)N1CCn2c(c(C3CCCCC3)c3ccc(C(=O)O)cc32)-c2ccccc21` came in with a concentration for half-maximal inhibition (IC50) of 36 nM. In the series on Caco-2 [2], this compound gave a cytotoxic concentration (CC50) of over 20 µM. Besides, the outcome in the series with Caco-2 [6] was Active. In addition, the EC50 in the series on Huh-5-2 [4] turned out to be 1500 nM.
With `O=C(O)c1ccc2c(C3CCCCC3)c3n(c2c1)CCCc1ccccc1-3`, in series [1], the IC50 was 77 nM. The EC50 with Huh-5-2 [4] came out at 3000 nM.
`O=C(O)c1ccc2c(C3CCCCC3)c3n(c2c1)CCN(CCc1ccccc1)c1ccccc1-3` displayed a half-inhibitory concentration (IC50) in series [1] of 26 nM. Also, in the series with Caco-2 [2], the CC50 is over 20 µM. Moreover, the result in the series on Caco-2 [6] was Active. Moreover, the EC50 in the series on Huh-5-2 [4] was 310 nM.
Consider `Cn1c(-c2ccc(OCc3ccccc3)cc2)c(C2CCCCC2)c2ccc(C(=O)O)cc21`, for which half-maximal inhibition in series [1] (IC50) required 120 nM.
Take `CC(=O)N1CCn2c(c(C3CCCCC3)c3ccc(C(=O)O)cc32)-c2ccccc21`: half-maximal inhibition in series [1] (IC50) was put at 120 nM. In addition, the CC50 with Caco-2 [2] is over 20 µM. The result with Caco-2 [6] was Active. Moreover, the concentration for a half-maximal effect (EC50) in the series on Huh-5-2 [4] stood at 1100 nM.
In series [1], `O=C(O)c1ccc2c(C3CCCCC3)c3n(c2c1)Cc1ccccc1-3` displayed an IC50 of 210 nM. Also, in the series on Huh-5-2 [4], the EC50 was over 10000 nM.
On the same counts, the results for `O=C(O)c1ccc2c(C3CCCCC3)c3n(c2c1)CCc1ccccc1-3` are 140 nM and 6000 nM.
Turning to `CN(C)C(=O)CN1CCn2c(c(C3CCCCC3)c3ccc(C(=O)O)cc32)-c2ccccc21`, the IC50 in series [1] was 24 nM. The compound further yielded a CC50 in the series on Caco-2 [2] of over 20 µM. Moreover, the Papp in series [3] is 51.9 ×10⁻⁶ cm/s. In addition, the EC50 in the series on Huh-5-2 [4] came out at 210 nM; in the series with Huh-5-2 [5], 4.3 µM.
In the case of `O=C(O)c1ccc2c(C3CCCCC3)c3n(c2c1)CCOc1cc(OCc2ccccc2)ccc1-3`, it took 17 nM to reach half-maximal inhibition in series [1] (IC50).
`O=C(O)c1ccc2c(C3CCCCC3)c3n(c2c1)CCOc1ccccc1-3` showed an IC50 in series [1] of 26 nM. In addition, the EC50 in the series on Huh-5-2 [4] was 860 nM.
For `O=C(O)c1ccc2c(C3CCCCC3)c3n(c2c1)COc1ccccc1-3`, in that order: 140 nM and 4200 nM.
In series [1], `O=C(O)c1ccc2c(C3CCCCC3)c3n(c2c1)CCN(Cc1ccccc1)c1ccccc1-3` came in with an IC50 of 41 nM. Also, the CC50 in the series on Caco-2 [2] was over 20 µM. In the series with Caco-2 [6], the outcome was Active. Further, in the series with Huh-5-2 [4], the EC50 was 550 nM.
